Experimental data: ChEMBL document CHEMBL3588831, “Synthesis and in Vivo Evaluation of [123I]Melanin-Targeted Agents” (J Med Chem, 2015); call rule not given here

Tests used:
Kidney [1] = test: Biodistribution in kidney of C57BL/6J mouse bearing mouse B16F0 cells at 0.37 to 1.85 MBq, iv after 48 hrs by gamma counting method; type: ADME, organism-based; details: in vivo
Summary of the method: (§1)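 Female C57BL/6J mice (5−6 weeks), s.c. inoculated on left flank with 3 × 10^5 B16F0 cells in Ca2+/Mg2+-free PBS, used 11 days later (tumors 2−12 mm). Radiotracer given via tail vein in 100 μL (~0.37 MBq for 1−24 h, 1.85 MBq for 48 h). Organs dissected, weighed, γ-counted, decay corrected. Expressed as % ID/g against injected-dose dilutions. Mean ± SEM, n = 5.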

Mus musculus [2] = test: Biodistribution in small gastrointestinal tract of C57BL/6J mouse bearing mouse B16F0 cells at 0.37 to 1.85 MBq, iv after 3 hrs by gamma counting method; type: ADME, organism-based, Small intestine; details: in vivo; summary of the method: as §1
[3] = Stability in urine of C57BL/6J mouse bearing mouse B16F0 cells assessed as drug degradation at 0.37 to 1.85 MBq, iv after 24 hrs by radio-HPLC and radio-TLC method; type: ADME, organism-based; details: in vivo, in the assay text read “20 MBq” for “0.37 to 1.85 MBq”
Summary of the method: (§2)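 Tumor-bearing C57BL/6J mice were sampled 3 and 24 h after i.v. tracer. Tissue was sonicated in CH3CN/water (3:2) with cold iodo standard and KI, then centrifuged. Urine was diluted and spiked; plasma was spiked, with CH3CN precipitation for TLC. Intact fraction came from silica radio-TLC (spot matching standard Rf) and radio-HPLC with precolumn/C18 column switching.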

[4] = Drug distribution in eyes of C57BL/6J mouse bearing mouse B16F0 cells at 18 to 20 MBq, iv measured over 72 hrs by SPECT imaging study; type: ADME, organism-based, Eye; details: in vivo
Summary of the method: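 Female C57BL/6J mice (5–6 weeks) were inoculated s.c. on the left flank with 3 × 10^5 B16F0 cells in PBS and used after 11 days, with tumors 2–12 mm. Each received 18–20 MBq in 100 μL by lateral tail vein (n = 3 per tracer). Planar SPECT was done under isoflurane at 10–60 min, 3, 6, 24, 48 and 72 h. ROI pixel values were decay-corrected.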

Mus musculus [5] = test: Biodistribution in thyroid gland of C57BL/6J mouse bearing mouse B16F0 cells at 0.37 to 1.85 MBq, iv after 16 hrs by gamma counting method; type: ADME, organism-based; details: in vivo; summary of the method: as §1
Mus musculus [6] = test: Biodistribution in large gastrointestinal tract of C57BL/6J mouse bearing mouse B16F0 cells at 0.37 to 1.85 MBq, iv after 1 hr by gamma counting method; type: ADME, organism-based, Large intestine; details: in vivo; summary of the method: as §1
Liver [7] = test: Biodistribution in liver of C57BL/6J mouse bearing mouse B16F0 cells at 0.37 to 1.85 MBq, iv after 48 hrs by gamma counting method; type: ADME, organism-based; details: in vivo; summary of the method: as §1
Kidney [8] = test: Biodistribution in kidney of C57BL/6J mouse bearing mouse B16F0 cells at 0.37 to 1.85 MBq, iv after 16 hrs by gamma counting method; type: ADME, organism-based; details: in vivo; summary of the method: as §1
Mus musculus [9] = test: Biodistribution in small gastrointestinal tract of C57BL/6J mouse bearing mouse B16F0 cells at 0.37 to 1.85 MBq, iv after 48 hrs by gamma counting method; type: ADME, organism-based; details: in vivo; summary of the method: as §1
Liver [10] = test: Biodistribution in liver of C57BL/6J mouse bearing mouse B16F0 cells at 0.37 to 1.85 MBq, iv after 16 hrs by gamma counting method; type: ADME, organism-based; details: in vivo; summary of the method: as §1
[11] = Stability in eyes of C57BL/6J mouse bearing mouse B16F0 cells assessed as intact parent compound level at 0.37 to 1.85 MBq, iv after 24 hrs by radio-HPLC and radio-TLC method; type: ADME, organism-based, Eye; details: in the assay text read “20 MBq” for “0.37 to 1.85 MBq”, read-out: Stability; summary of the method: as §2
Mus musculus [12] = test: Biodistribution in large gastrointestinal tract of C57BL/6J mouse bearing mouse B16F0 cells at 0.37 to 1.85 MBq, iv after 16 hrs by gamma counting method; type: ADME, organism-based, Large intestine; details: in vivo; summary of the method: as §1
Mus musculus [13] = test: Biodistribution in small gastrointestinal tract of C57BL/6J mouse bearing mouse B16F0 cells at 0.37 to 1.85 MBq, iv after 1 hr by gamma counting method; type: ADME, organism-based, Small intestine; details: in vivo; summary of the method: as §1
Liver [14] = test: Biodistribution in liver of C57BL/6J mouse bearing mouse B16F0 cells at 0.37 to 1.85 MBq, iv after 24 hrs by gamma counting method; type: ADME, organism-based; details: in vivo; summary of the method: as §1
Kidney [15] = test: Biodistribution in kidney of C57BL/6J mouse bearing mouse B16F0 cells at 0.37 to 1.85 MBq, iv after 24 hrs by gamma counting method; type: ADME, organism-based; details: in vivo; summary of the method: as §1
Spleen [16] = test: Biodistribution in spleen of C57BL/6J mouse bearing mouse B16F0 cells at 0.37 to 1.85 MBq, iv after 3 hrs by gamma counting method; type: ADME, organism-based; details: in vivo; summary of the method: as §1
Mus musculus [17] = test: Biodistribution in small gastrointestinal tract of C57BL/6J mouse bearing mouse B16F0 cells at 0.37 to 1.85 MBq, iv after 16 hrs by gamma counting method; type: ADME, organism-based, Small intestine; details: in vivo; summary of the method: as §1
Kidney [18] = test: Biodistribution in kidney of C57BL/6J mouse bearing mouse B16F0 cells at 0.37 to 1.85 MBq, iv after 1 hr by gamma counting method; type: ADME, organism-based; details: in vivo; summary of the method: as §1
Mus musculus [19] = test: Biodistribution in thyroid gland of C57BL/6J mouse bearing mouse B16F0 cells at 0.37 to 1.85 MBq, iv after 24 hrs by gamma counting method; type: ADME, organism-based; details: in vivo; summary of the method: as §1
Mus musculus [20] = test: Biodistribution in eyes of C57BL/6J mouse bearing mouse B16F0 cells at 0.37 to 1.85 MBq, iv after 6 hrs by gamma counting method; type: ADME, organism-based, Eye; details: in vivo; summary of the method: as §1
Mus musculus [21] = test: Biodistribution in eyes of C57BL/6J mouse bearing mouse B16F0 cells at 0.37 to 1.85 MBq, iv after 1 hr by gamma counting method; type: ADME, organism-based, Eye; details: in vivo; summary of the method: as §1
Mus musculus [22] = test: Biodistribution in eyes of C57BL/6J mouse bearing mouse B16F0 cells at 0.37 to 1.85 MBq, iv after 16 hrs by gamma counting method; type: ADME, organism-based, Eye; details: in vivo; summary of the method: as §1
Kidney [23] = test: Biodistribution in kidney of C57BL/6J mouse bearing mouse B16F0 cells at 0.37 to 1.85 MBq, iv after 6 hrs by gamma counting method; type: ADME, organism-based; details: in vivo; summary of the method: as §1
Spleen [24] = test: Biodistribution in spleen of C57BL/6J mouse bearing mouse B16F0 cells at 0.37 to 1.85 MBq, iv after 24 hrs by gamma counting method; type: ADME, organism-based; details: in vivo; summary of the method: as §1
[25] = Ratio of AUC in tumor to thyroid gland of C57BL/6J mouse bearing mouse B16F0 cells at 0.37 to 1.85 MBq, iv by gamma counting method; type: ADME, organism-based; details: in vivo
Summary of the method: (§3)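 Biodistribution in B16F0-bearing C57BL/6J mice given i.v. tail-vein tracer (~0.37 MBq for 1–24 h, 1.85 MBq for 48 h). Sacrifice at 1, 3, 6, 16, 24 and 48 h, then organs dissected, weighed and γ-counted as decay-corrected % ID/g. Tumor AUC divided by each organ AUC; mean of ratios ± SEM, n = 5.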

[26] = Ratio of AUC in tumor to skin of C57BL/6J mouse bearing mouse B16F0 cells at 0.37 to 1.85 MBq, iv by gamma counting method; type: ADME, organism-based; details: in vivo; summary of the method: as §3
[27] = Ratio of AUC in tumor to bone of C57BL/6J mouse bearing mouse B16F0 cells at 0.37 to 1.85 MBq, iv by gamma counting method; type: ADME, organism-based; details: in vivo; summary of the method: as §3
Mus musculus [28] = test: Biodistribution in thyroid gland of C57BL/6J mouse bearing mouse B16F0 cells at 0.37 to 1.85 MBq, iv after 1 hr by gamma counting method; type: ADME, organism-based; details: in vivo; summary of the method: as §1

Compound	Drug uptake (Kidney [1])	Drug uptake (Mus musculus [2])	Stability [3]	Drug uptake [4]	Drug uptake (Mus musculus [5])	Drug uptake (Mus musculus [6])	Drug uptake (Liver [7])	Drug uptake (Kidney [8])	Drug uptake (Mus musculus [9])	Drug uptake (Liver [10])	remaining at 24 h [11]	Drug uptake (Mus musculus [12])	Drug uptake (Mus musculus [13])	Drug uptake (Liver [14])	Drug uptake (Kidney [15])	Drug uptake (Spleen [16])	Drug uptake (Mus musculus [17])	Drug uptake (Kidney [18])	Drug uptake (Mus musculus [19])	Drug uptake (Mus musculus [20])	further results
O=C(CN1Cc2ccccc2C1=O)NC1CCN(Cc2ccc([123I])cc2)CC1	0.3 % ID/g	12 % ID/g	Unstable	Active	2.3 % ID/g	6.6 % ID/g	1.9 % ID/g	1.8 % ID/g	0.3 % ID/g	7.1 % ID/g	80%	8.1 % ID/g	11.9 % ID/g	7.8 % ID/g	1.9 % ID/g	7.6 % ID/g	3.7 % ID/g	8 % ID/g	2.6 % ID/g	28.1 % ID/g	Drug uptake (Mus musculus [21]): 13.7 % ID/g; Drug uptake (Mus musculus [22]): 40.4 % ID/g; Drug uptake (Kidney [23]): 5 % ID/g; Drug uptake (Spleen [24]): 1.2 % ID/g; Ratio [25]: 5.8; Ratio [26]: 24.4; Ratio [27]: 65.8; Drug uptake (Mus musculus [28]): 3.4 % ID/g
O=C(c1ccc2cccnc2n1)N1CCN(Cc2ccc([123I])cc2)CC1	0.5 % ID/g	14.1 % ID/g	Unstable	Active	1.6 % ID/g	3.2 % ID/g	0.7 % ID/g	1.6 % ID/g	0.2 % ID/g	2.4 % ID/g	35%	1.8 % ID/g	14.4 % ID/g	1.8 % ID/g	1.4 % ID/g	2.3 % ID/g	1.3 % ID/g	7.5 % ID/g	2.9 % ID/g	37.2 % ID/g	Drug uptake (Mus musculus [21]): 32 % ID/g; Drug uptake (Mus musculus [22]): 32.9 % ID/g; Drug uptake (Kidney [23]): 5.2 % ID/g; Drug uptake (Spleen [24]): 0.5 % ID/g; Ratio [25]: 5; Ratio [26]: 45.3; Ratio [27]: 44; Drug uptake (Mus musculus [28]): 2.3 % ID/g
O=C(c1ccc2c(n1)NCCC2)N1CCN(Cc2ccc([123I])cc2)CC1	0.4 % ID/g	63.8 % ID/g	Unstable	Active	2.5 % ID/g	7.9 % ID/g	0.2 % ID/g	1.2 % ID/g	0.1 % ID/g	0.9 % ID/g	35%	2.3 % ID/g	45.6 % ID/g	0.8 % ID/g	1 % ID/g	2 % ID/g	1.4 % ID/g	15.6 % ID/g	2 % ID/g	52.8 % ID/g	Drug uptake (Mus musculus [21]): 40.3 % ID/g; Drug uptake (Mus musculus [22]): 28.6 % ID/g; Drug uptake (Kidney [23]): 10 % ID/g; Drug uptake (Spleen [24]): 0.2 % ID/g; Ratio [25]: 7.2; Ratio [26]: 40.9; Ratio [27]: 65.5; Drug uptake (Mus musculus [28]): 5.1 % ID/g
O=C(CN1Cc2ccccc2C1=O)N1C[C@H]2CN(Cc3ccc([123I])cc3)C[C@H]2C1	0.2 % ID/g	15.2 % ID/g	Unstable	Active	1 % ID/g	3.5 % ID/g	0.2 % ID/g	1 % ID/g	0.1 % ID/g	0.7 % ID/g	80%	1.4 % ID/g	21.4 % ID/g	0.4 % ID/g	0.5 % ID/g	0.5 % ID/g	0.5 % ID/g	15.8 % ID/g	1 % ID/g	21.8 % ID/g	Drug uptake (Mus musculus [21]): 18.2 % ID/g; Drug uptake (Mus musculus [22]): 22.1 % ID/g; Drug uptake (Kidney [23]): 4.1 % ID/g; Drug uptake (Spleen [24]): 0.05 % ID/g; Ratio [25]: 6; Ratio [26]: 23.1; Ratio [27]: 25; Drug uptake (Mus musculus [28]): 1.9 % ID/g
